According to the EternaBench riboswitch data:

Tested on: MS2 coat protein
Test: apparent Kd, MS2 coat protein; higher = weaker binding; RNA-MaP array; FMN 200 µM where present
Method in brief: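 Green signal was scaled to red-channel RNA signal and control-cluster median Fmax, and the apparent Kd was taken as the median of filtered per-cluster binding-curve fits. The binding series used SNAP-549-labelled MS2 coat protein from 0.7 or 1.5 nM, doubling to 3 µM, on designs transcribed by stalled E. coli RNA polymerase on Illumina sequencing-chip clusters. Each series ran without and then with constant ligand in 100 mM Tris-HCl pH 7.5, 80 mM KCl, 4 mM MgCl2, BSA, DTT, yeast tRNA and Tween-20.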

[1] = designed as: OFF switch for flavin mononucleotide, no ligand
[2] = ligand present: flavin mononucleotide, designed as: OFF switch for flavin mononucleotide
[3] = designed as: ON switch for flavin mononucleotide, no ligand
[4] = ligand present: flavin mononucleotide, designed as: ON switch for flavin mononucleotide

GGGCAACAUGAGGAUCACCCAUGUCAGGAUAUUGGGCCGGGCCCGAAAGGGCCCGGAACAAGAAGGGACAGCCC
apparent Kd [1]: 23.5 nM
apparent Kd [2]: 24.5 nM

CCCGGUCUGGAGGAUAUUAUAGAGCGUGCUUAAUAAGAAGGUCAGACAUGAGGAUCACCCAUGUUCUUACCCGG
apparent Kd [1]: 23.3 nM
apparent Kd [2]: 53.8 nM

AAUGAAUAUAAAUUGUAUUUGUCGUAGGAUAUGGGUGACAUGAGGAUCACCCAUGUUGCAGACGACCAGAAGGGCGGCGGAUAU
apparent Kd [3]: 18 nM
apparent Kd [4]: 18.2 nM

GUACUAAAGCUUUGCUUUAGUCGUACAUGAGGAUCACCCAUGUAGGAUAUGGUAGGCUUUGCUUACUAGAAGGAUAGAGUGAUC
apparent Kd [1]: 110 nM
apparent Kd [2]: 36.1 nM

GGCGUGUUAGGAUAUCGCGGCGGCGGCGUUUGUUGUUGUUGUGAGAAGGAACAUGAGGAUCACCCAUGUGCGCC
apparent Kd [1]: 18.4 nM
apparent Kd [2]: 27.4 nM

AAAACUGGAGGAUAUACAUGAGGAUCACCCAUGUGUGGGUAGGCUGUGUCGGCGUCAGGUAGAAGGCCACAAAA
apparent Kd [1]: 92.3 nM
apparent Kd [2]: 136 nM

GUGGUCAGACAUGAGGAUCACCCAUGUGGAAUAAAUAAGGAUUAGGAUAUGGAAUAUAGGAUAUACCAGAAGGAAUGGUUGGUG
apparent Kd [3]: 97.8 nM
apparent Kd [4]: 103 nM

GGAUUACAAAUUUAUUUAAUUCACAUGAGGAUCACCCAUGUGUAGGAUAUGCUAGUUAAGUAAUAGCAGAAGGACAUGUGCCUU
apparent Kd [1]: 8.82 nM
apparent Kd [2]: 9.26 nM

CGUUGAUAAUAUCUUCACAUGAGGAUCACCCAUGUCGCUCGACAGGAUAUAUUUGAUUUGUUUAAGUAGAAGGGUCGCAGAUGC
apparent Kd [3]: 157 nM
apparent Kd [4]: 130 nM

GGAUCUUGGGUCAGGAUAUGCUGAUAGUUAUGUCAGCAGAAGGGACAUGAGGAUCACCCAUGUGCUCGGUUUUG
apparent Kd [1]: 11.1 nM
apparent Kd [2]: 19.7 nM

CACUGCAAUGUAGGAUAUCGACUGGAAUACAGUCGAGAAGGACAUGAGGAUCACCCAUGUACUUUGAGUGAAUAAUAAGCAGUG
apparent Kd [1]: 15.9 nM
apparent Kd [2]: 59.4 nM

ACAAUAGUAUCACAUGUAUUACAUGAGGAUCACCCAUGUAACUAGGAUAUGUUUUAAAAUUUACAACAGAAGGAGUUAUUAUGU
apparent Kd [1]: 8.2 nM
apparent Kd [2]: 14.6 nM

GAAUACACCCGACGGGUGUCCGGCAAGGAUAUGAUGAGGGCGAUGCUACAUGAGGAUCACCCAUGUCAGAAGGUGCCCUCCAGG
apparent Kd [1]: 6.59 nM
apparent Kd [2]: 7.19 nM

CCUGUGUGAGGAUAUGGUGUUGGCCAAAAGGAAUAGCUCCUCCAGAAGGCACAUGAGGAUCACCCAUGUCGUGG
apparent Kd [1]: 18 nM
apparent Kd [2]: 81.9 nM

GCAGACGUAGUGAGGAUAUGCUCUACCUCGGUAGAGCAGAAGGCACAUGAGGAUCACCCAUGUGGCUCCUCAUC
apparent Kd [1]: 15.6 nM
apparent Kd [2]: 21.9 nM

GGGCUGUCAGGAUAUCUCGGGCUCGGGUAAACUCGGGCUCGGGAGAAGGGACAUGAGGAUCACCCAUGUGGCCC
apparent Kd [1]: 30.4 nM
apparent Kd [2]: 33 nM

UGGUACUAGGGAGGAUAUGGGAAGAUACAUGAGGAUCACCCAUGUUUAAGAAUGCCGAGAGGCAACUAGAAGGCCCUAGUUCCU
apparent Kd [3]: 390 nM
apparent Kd [4]: 19.5 nM

GUACUGACAGGAUAUACAUGAGGAUCACCCAUGUCCUUAUGCUGACAAAAGUCAGCGUGUAGAAGGGUCUGUAC
apparent Kd [1]: 141 nM
apparent Kd [2]: 385 nM

UAUAUGUAUGUAGGAUAUGGUAUAUAAAAUAUACCAGAAGGACAUGAGGAUCACCCAUGUAUGAAAUUCCAUAAUAACCGUGUA
apparent Kd [1]: 11.3 nM
apparent Kd [2]: 11 nM

CCAUAAAAGAUCCAAAAUUACAACAUGAGGAUCACCCAUGUGCAGGAUAUCGUGAAAGUAAAAUACGAGAAGGGCAAACACUGC
apparent Kd [1]: 365 nM
apparent Kd [2]: 442 nM
